Experimental data gathered from unrelated publications.
Target: Serine/threonine-protein kinase N2 (PKN2, Homo sapiens, UniProt Q16513)

| SMILES | read-out | method | concentration | remaining binding [%] |
| --- | --- | --- | --- | --- |
| O=C(NCc1ncc(C(F)(F)F)cc1Cl)c1ccc2c(c1)C1(CCS(=O)(=O)CC1)[C@@H](C1CC1)N2S(=O)(=O)c1ccc(F)cc1 | cell-free assay | competition with immobilised ligand | 1 µM | 68 |
| CNC(=O)[C@@H]1CC[C@@H](n2c(-c3ccc4cnccc4c3)nc3ccc(C(=O)NCc4cccc(C(N)=O)c4)cc32)C1 | binding | competition with immobilised ligand | 1 µM | 94 |
| CN(C)C(=O)Cn1cc(-c2nc(C3(c4ccc(-c5cnc(N)nc5)cc4)CC3)no2)cn1 | cell-free assay | competition with immobilised ligand | 1 µM | 77 |
| O=C(Nc1c[nH]nc1C(=O)NC1CCNCC1)c1cc(F)cc(F)c1 | binding | competition with immobilised ligand | 1 µM | 100 |
| COc1cnc(Nc2cccc(S(N)(=O)=O)c2)nc1N1CCN(c2ccccc2)C(=O)C1 | binding | competition with immobilised ligand | 1 µM | 100 |
| N[C@H]1CCN(c2nccc(-c3cnn4ncccc34)n2)C1 | binding | – | 1 µM | 71 |
| O=C(c1ccc(Nc2nccc(-c3cc4ccccc4s3)n2)cc1)N1CCC(N2CCCC2)CC1 | binding | competition with immobilised ligand | 1 µM | 45 |
| Nc1ncc2c(n1)-c1c([nH]c3ccc(C#CC4CC4)cc13)CCCC2 | binding | competition with immobilised ligand | 1 µM | 72 |
| C[C@@H]1CCN(c2nccc(-c3cnn4ncccc34)n2)C1 | binding | – | 1 µM | 71 |
| COc1cccc(CNC(=O)c2nc3scc(COCc4ccc(C(=O)O)cc4)c3c(=O)[nH]2)c1 | cell-free assay | competition with immobilised ligand | 1 µM | 98 |
| FC(F)(F)Oc1cccc(-c2cnc3ccc(-c4ccncc4)nn23)c1 | cell-free assay | competition with immobilised ligand | 5 µM | 91 |
| CN(C)c1ncc(F)c(-c2cnn3ncccc23)n1 | binding | – | 1 µM | 100 |
| CN([C@@H]1CCc2c(CC(=O)O)c3cc(S(C)(=O)=O)ccc3n2C1)S(=O)(=O)c1ccc(F)cc1 | cell-free assay | competition with immobilised ligand | 1 µM | 100 |
| CN(c1nccc(-c2cnn3ncccc23)n1)C1CC1 | binding | – | 1 µM | 89 |
| CCN1CCN(Cc2ccc(C(=O)Nc3ccc(C)c(Oc4ccc5c(c4)CC(=O)N5)c3)cc2C(F)(F)F)CC1 | binding | competition with immobilised ligand | 1 µM | 100 |
| CN(C)c1nccc(-c2cnn3ncccc23)n1 | binding | – | 1 µM | 100 |
| O=C1NC(c2ccccn2)Sc2ccccc21 (stereo not shown) | cell-free assay | competition with immobilised ligand | 1 µM | 100 |
| O=C(NCCCN1CCOCC1)c1ccc(Nc2ncc(Cl)c(-c3ccc(Cl)s3)n2)cc1 | binding | competition with immobilised ligand | 1 µM | 36 |
| CN(C)c1nccc(-c2cnc3ncccn23)n1 | binding | – | 1 µM | 93 |
| O=C(NCCCC1CCCCC1)c1ccc(CNC(=O)c2cnn(-c3ccccc3)c2C(F)(F)F)cc1 | cell-free assay | competition with immobilised ligand | 0.1 µM | 100 |
| CC1CCCN1c1nccc(-c2cnn3ncccc23)n1 (stereo not shown) | binding | – | 1 µM | 89 |
| Cc1cnc(Nc2ccc(C(=O)N3CCC(N4CCCC4)CC3)cc2)nc1-c1cc2ccccc2s1 | binding | competition with immobilised ligand | 1 µM | 21 |
